According to ChEMBL document CHEMBL1806430, “Novel aliphatic N-oxide of naphthalimides as fluorescent markers for hypoxic cells in solid tumor” (Eur J Med Chem, 2011):
One block for each molecule: values may come before it.

Key:
V79 [1] = experiment: Ratio drug uptake in chinese hamster V79 379A cells in hypoxic to oxic condition assessed as accumulation of fluorescent N-Oxide Benzo[k,l]thioxanthene-3,4-naphthalimide metabolites at 10^-4 M after 4.5 hrs by fluorescent microscopic analysis; format: ADME, cell-based, Cricetulus griseus; conditions: 100 µM
Summary of the method: (§1)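 Hypoxic/oxic fluorescence ratio in V79 379A suspension cultures (MEM, 7.5% FCS). Cells given 10^-4 M compound (DMSO ≤1% final) at 37 °C under N2 + 5% CO2 or air + 5% CO2. Samples taken over a time course, centrifuged, PBS-washed and resuspended. Fluorescence read by microplate reader ("fluorescence scan ascent"); ratio taken at about 4.5 h.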

V79 [2] = experiment: Drug uptake in hypoxic-chinese hamster V79 379A cells assessed as accumulation of fluorescent N-Oxide Benzo[k,l]thioxanthene-3,4-naphthalimide metabolites at 10^-4 M after 4.5 hrs by fluorescent microscopic analysis; format: ADME, cell-based, Cricetulus griseus; conditions: 100 µM
Summary of the method: (§2)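 V79 379A cells grown as suspension cultures in Eagle's MEM (suspension-modified, Earle's salts) with 7.5% fetal calf serum. Compound added at 10^-4 M, DMSO 1% final or less. Incubated 4.5 h at 37 °C under nitrogen + 5% CO2 (hypoxic) or air + 5% CO2 (oxic). Cells centrifuged, PBS-washed, resuspended in PBS, then imaged by fluorescence microscopy, excitation 410 nm, 1000×.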

Nucleic Acid = experiment: Binding affinity to calf thymus DNA assessed as binding constant; format: nucleic-acid assay; conditions: Bos taurus
Summary of the method: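 Fluorescence titration: compound at 10 × 10^-6 M in 20 mM Tris–HCl pH 7.5 at room temperature, with calf thymus DNA added in rising amounts (0–400 × 10^-6 M). Excitation 460 nm; emission spectra recorded.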

V79 [3] = experiment: Drug uptake in oxic-chinese hamster V79 379A cells assessed as accumulation of fluorescent N-Oxide Benzo[k,l]thioxanthene-3,4-naphthalimide metabolite at 10^-4 M after 4.5 hrs by fluorescent microscopic analysis; format: ADME, cell-based, Cricetulus griseus; conditions: 100 µM; summary of the method: as §2
V79 [4] = experiment: Drug uptake in hypoxic-chinese hamster V79 379A cells assessed as accumulation of fluorescent N-Oxide 3-nitro-1,8-naphthalimide metabolites at 10^-4 M after 4.5 hrs by fluorescent microscopic analysis; format: ADME, cell-based, Cricetulus griseus; conditions: 100 µM; summary of the method: as §2
V79 [5] = experiment: Ratio drug uptake in chinese hamster V79 379A cells in hypoxic to oxic condition assessed as accumulation of fluorescent N-Oxide 3-nitro-1,8-naphthalimide metabolites at 10^-4 M after 4.5 hrs by fluorescent microscopic analysis; format: ADME, cell-based, Cricetulus griseus; conditions: 100 µM; summary of the method: as §1
V79 [6] = experiment: Drug uptake in oxic-chinese hamster V79 379A cells assessed as accumulation of fluorescent N-Oxide 3-nitro-1,8-naphthalimide metabolite at 10^-4 M after 4.5 hrs by fluorescent microscopic analysis; format: ADME, cell-based, Cricetulus griseus; conditions: 100 µM; summary of the method: as §2
V79 [7] = experiment: Ratio drug uptake in chinese hamster V79 379A cells in hypoxic to oxic condition assessed as accumulation of fluorescent N-Oxide Benzo[b]xanthene [2,1-c]naphthalimide metabolites at 10^-4 M after 4.5 hrs by fluorescent microscopic analysis; format: ADME, cell-based, Cricetulus griseus; conditions: 100 µM; summary of the method: as §1
V79 [8] = experiment: Drug uptake in oxic-chinese hamster V79 379A cells assessed as accumulation of fluorescent N-Oxide 3-amino-1,8-naphthalimide metabolite at 10^-4 M after 4.5 hrs by fluorescent microscopic analysis; format: ADME, cell-based, Cricetulus griseus; conditions: 100 µM; summary of the method: as §2
V79 [9] = experiment: Ratio drug uptake in chinese hamster V79 379A cells in hypoxic to oxic condition assessed as accumulation of fluorescent N-Oxide 3-amino-1,8-naphthalimide metabolites at 10^-4 M after 4.5 hrs by fluorescent microscopic analysis; format: ADME, cell-based, Cricetulus griseus; conditions: 100 µM; summary of the method: as §1
V79 [10] = experiment: Drug uptake in hypoxic-chinese hamster V79 379A cells assessed as accumulation of fluorescent N-Oxide 3-amino-1,8-naphthalimide metabolites at 10^-4 M after 4.5 hrs by fluorescent microscopic analysis; format: ADME, cell-based, Cricetulus griseus; conditions: 100 µM; summary of the method: as §2
V79 [11] = experiment: Ratio drug uptake in chinese hamster V79 379A cells in hypoxic to oxic condition assessed as accumulation of fluorescent N-Oxide Benzo[k,l]xanthene-3,4-naphthalimide metabolites at 10^-4 M after 4.5 hrs by fluorescent microscopic analysis; format: ADME, cell-based, Cricetulus griseus; conditions: 100 µM; summary of the method: as §1

Compound: C[N+](C)([O-])CCn1c(=O)c2ccc3sc4ccccc4c4ccc(c1=O)c2c34
Ratio (V79 [1]): 1.75 | Drug uptake (V79 [2]): Active | K (Nucleic Acid): 6.62 ×10³ /M | Drug uptake (V79 [3]): Not Active

Compound: CN(C)CCn1c(=O)c2ccc3sc4ccccc4c4ccc(c1=O)c2c34
K (Nucleic Acid): 2.9 ×10⁵ /M

Compound: C[N+](C)([O-])CCn1c(=O)c2ccc3oc4ccccc4c4ccc(c1=O)c2c34
Ratio (V79 [11]): 1.5

Further lines, results first:

Drug uptake (V79 [4]): Active | Ratio (V79 [5]): 17 | Drug uptake (V79 [6]): Not Active
Compound: C[N+](C)([O-])CCN1C(=O)c2cccc3cc([N+](=O)[O-])cc(c23)C1=O

Ratio (V79 [7]): 5.2
Compound: C[N+](C)([O-])CCN1C(=O)c2cccc3c2c(cc2c4ccccc4sc32)C1=O

Drug uptake (V79 [8]): Not Active | Ratio (V79 [9]): 8.4 | Drug uptake (V79 [10]): Active
Compound: C[N+](C)([O-])CCN1C(=O)c2cccc3cc(N)cc(c23)C1=O
